Assay outcomes deposited in PubChem by several laboratories.
In the library only some 5.9% were active in any assay of this set; here they are far more common.
PTK2B oligo ant: antagonists of human Pyk2 oligomerization | Q293 cells, Pyk2 FERM NanoBiT luminescence; hits give low values | z-score (the deposit names both 25 µM and 10 µM) | 0.83% of 99,000 active;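 active means Z-score of -3 or lower, scaled per plate to the spread of control and sample wells; inactive means z-score above -3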;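 further: negative z-score means lost luminescence so less FERM oligomerization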
Target sequence (Q14289 whole entry, looked up): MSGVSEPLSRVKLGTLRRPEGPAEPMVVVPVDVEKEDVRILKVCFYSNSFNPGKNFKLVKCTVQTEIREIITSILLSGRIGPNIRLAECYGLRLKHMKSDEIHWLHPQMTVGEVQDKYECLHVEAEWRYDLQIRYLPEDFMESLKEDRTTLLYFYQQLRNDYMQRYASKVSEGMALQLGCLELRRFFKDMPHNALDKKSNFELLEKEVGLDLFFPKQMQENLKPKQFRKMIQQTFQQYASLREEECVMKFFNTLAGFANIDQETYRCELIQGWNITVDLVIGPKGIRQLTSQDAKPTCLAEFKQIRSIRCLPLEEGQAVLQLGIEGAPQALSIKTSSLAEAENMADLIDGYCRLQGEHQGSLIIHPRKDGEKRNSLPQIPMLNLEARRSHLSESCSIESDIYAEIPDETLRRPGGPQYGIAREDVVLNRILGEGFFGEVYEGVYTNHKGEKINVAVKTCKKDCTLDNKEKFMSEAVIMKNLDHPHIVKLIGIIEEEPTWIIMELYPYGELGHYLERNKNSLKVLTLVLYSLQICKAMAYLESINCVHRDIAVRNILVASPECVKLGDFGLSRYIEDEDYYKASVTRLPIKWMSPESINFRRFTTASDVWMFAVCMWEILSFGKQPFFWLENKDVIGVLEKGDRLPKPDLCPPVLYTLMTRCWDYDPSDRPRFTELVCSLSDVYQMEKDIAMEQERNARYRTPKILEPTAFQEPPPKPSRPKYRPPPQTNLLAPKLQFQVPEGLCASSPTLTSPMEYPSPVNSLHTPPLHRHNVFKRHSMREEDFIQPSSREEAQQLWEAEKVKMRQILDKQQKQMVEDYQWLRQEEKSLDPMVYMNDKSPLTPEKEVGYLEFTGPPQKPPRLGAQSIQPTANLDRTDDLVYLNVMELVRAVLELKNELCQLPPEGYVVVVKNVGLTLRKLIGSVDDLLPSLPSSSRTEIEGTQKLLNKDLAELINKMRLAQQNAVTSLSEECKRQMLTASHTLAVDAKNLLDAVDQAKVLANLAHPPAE
Fibroblast inh: blocks proliferation of human lung fibroblasts | LL 47 human lung fibroblast viability, ATP luminescence; hits give low values | 1.1% of 85,000 active | viability, % at 10 µM;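 active means viability at or below 50% in the single dose screen; inactive means viability above 50%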;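 further: compound exposure lasted 72 h before the ATP readout; 100% = median luminescence of untreated cell-only wells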
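material = human LL 47 lung fibroblast cells | dosing = compounds added from tenfold dosing solution, 0.1% DMSO final | timing = overnight cell rest, 72 h compound treatment at 37 °C | measured by = CellTiter-Glo luminescence measuring cellular ATP | evaluation = % viability versus median cells-only luminescence | control set = cell-only wells, no compound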
HUVEC inhibit: inhibitors of human endothelial cell proliferation; HUVEC proliferation, CellTiter-Glo luminescence, 72 h; hits give low values; viability, % at 10 µM (by protocol); 1.1% of 86,000 active; AID 648;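 active means viability at or below 30%; inactive means viability above 30%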;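 further: 100% = median luminescence of DMSO-only cell control wells on each plate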
H69AR growth 86K: growth inhibitors of human H69AR lung tumor cells; H69AR lung tumor viability, ATP luminescence, 72 h; hits give low values; 6% of 85,000 active; AID 598; viability, % at 10 µM;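 active means viability at or below 40%; inactive means viability above 40%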;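 further: multidrug resistant small cell line overexpressing MRP-1 efflux transporter; 100% = mean luminescence of untreated control wells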
Jurkat tox 60K: cytotoxicity toward Jurkat cells | Jurkat E6.1 viability, ATP luminescence, 48 h | inhibition, % at 4 µM | 1.2% of 56,000 active | AID 463;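 active means inhibition above the mean inhibition of all tested compounds plus 3 SD, cut at about 28% in these data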
MT1-MMP txn act: activates MT1-MMP transcription; HT1080 MT1-MMP promoter luciferase reporter, luminescence, overnight; hits give high values; 0.16% of 86,000 active; activation factor at 10 µM;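 active means activation factor of at least 2 for MT1-MMP transcription at 10 µM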
An asterisk follows results filed as active; / = no result given; ! = a repeat was not active.

SMILES | PTK2B oligo ant | Fibroblast inh | HUVEC inhibit | H69AR growth 86K | Jurkat tox 60K | MT1-MMP txn act
CCCN1C=CC(=C2C(=O)c3ccccc3C2=O)C=C1 | 0.99 | 82 | 49 | 63 | 29 | /
C=CCn1c(SCc2nc3ccccc3c(=O)[nH]2)nc2ccccc2c1=O | -0.68 | 86 | 73 | 5.6* | / | 1.2
Cc1ccc(S(=O)(=O)N2CCC(n3nnc4cc(C)ccc43)CC2)cc1 | 0.07 | 89 | 84 | 88 | / | 1.2
C=CCn1c(SC2CCOC2=O)nc2scc(C3CC3)c2c1=O (centres undefined) | 3 | 97 | 99 | 99 | 6 | 1.2
COc1ccc(C2C3=C(CC(C)(C)CC3=O)Oc3ncn(Cc4ccccc4)c(=N)c32)cc1 (centres undefined) | -3.7* | 78 | 77 | 85 | / | 1.2
Cn1c(CCN2CCCCC2)nc2cc(NS(=O)(=O)c3ccc(F)cc3)ccc21 | 0.57 | 94 | 107 | 22* | -4 | 1.1
COc1ccc(Br)cc1C(=O)Nc1cccc(-c2nnc(-c3ccco3)o2)c1 | -1.2 | 114 | 47 | 8.6* | -5 | 0.9
Cc1nn(Cc2ccc(Cl)cc2)c(C)c1NC(=O)c1cc(-c2ccco2)on1 | -0.12 | 95 | 86 | 96 | 16 | 1.1
COc1ccc(-n2nnc3c(SCC(=O)NCC4CCCO4)ncnc32)cc1 (centres undefined) | -0.57 | 73 | 76 | 42 | 8 | 1
COc1ccc(CC(=O)n2nc(-c3ccc(Cl)cc3)nc2NCc2ccco2)cc1 | -0.94 | 81 | 75 | 30* | / | 1.2
c1ccc(-c2nnc(Cn3c4ccccc4c4nc5ccccc5nc43)o2)cc1 | 0.25 | 91 | 47 | 11* | -2 | 1.4
Cc1ccc(S(=O)(=O)/N=C(\Sc2ccccc2)c2ccccc2)cc1 | -0.22 | 60 | 35 | 41 | / | 1.1
Cc1ccc(-c2noc(CCC(=O)Nc3ccc4c(c3)OCO4)n2)cc1 | 1.9 | 95 | 84 | 94 | 4 | 1.3
Cc1cc(C)c(C)c(S(=O)(=O)NCc2ccc(C(=O)N3CCCCC3)cc2)c1C | -0.98 | 99 | 95 | 33* | / | 1.5
COC(=O)c1cc(=O)n(Cc2cccs2)c(=NCc2cccs2)s1 | -0.51 | / | / | / | / | 1.3
Cc1cc(/C=N/n2cnnc2)c(C)n1-c1ccc(Cl)cc1Cl | 1 | 100 | 105 | 86 | -3 | 0.9
CCOc1cc(N2CCOCC2)c(OCC)cc1NS(=O)(=O)c1ccc(Cl)s1 | -1.6 | / | 58 | 20* | 69* | 0.5
CCOC(=O)c1oc2ccc(CNCCO)c(Cl)c2c1C | 0.34 | / | / | / | 2 | 1.8
O=C(Nc1nccs1)c1ccc(S(=O)(=O)NCC2CCCCC2)cc1 | -2.1 | 97 | 77 | 51 | 37* | 1.1
C=C(c1ccc(O)cc1)c1ccc(O)cc1 | -4.6* | / | 86 | 23* | -4 | 1.2
CCC(=O)N1CCN(c2ccccc2NC(=O)COc2ccccc2Cl)CC1 | -2.3 | 89 | 80 | 67 | 8 | 1.3
Nc1c(-c2ccccc2)cnn1-c1cccc([N+](=O)[O-])c1 | -0.75 | / | / | / | / | /
Clc1ccc(-n2ncc3c(NCc4cccs4)ncnc32)cc1 | -0.1 | 34* | 87 | 41 | / | 1.6
CCN(CC)CCNC1=NCCn2c1cc1cc(OC)ccc12 | -0.05 | 81 | 83 | 52 | / | 1.2
CCOCc1cn(CC(=O)c2ccc(Cl)cc2)c(C)nc1=N | 0.43 | 102 | 96 | 89 | / | /
SMILES | PTK2B oligo ant | Fibroblast inh | HUVEC inhibit | H69AR growth 86K | Jurkat tox 60K | MT1-MMP txn act
CCC(=O)OCCCCCCOc1ccc(C(=O)O)cc1 | 1.9 | / | / | / | / | /
Cc1nc2nc(SCC(=O)NCc3ccco3)nn2c(C)c1Cc1c(F)cccc1Cl | 0.12 | 98 | 68 | 35* | / | 1.1
CCOC(=O)c1nnn(-c2nonc2-n2cccc2)c1CN1CCC(C)CC1 | -0.34 | 92 | 109 | 85 | -2 | 1.1
COc1ccc(C2=Nn3c(nnc3-c3ccco3)SC2)cc1 | -0.43 | 78 | 66 | 20* | / | 1
CCC[C@@H]1C[C@@]1(CCC)C(NC(=O)c1ccco1)c1ccc(Cl)cc1 (some centres undefined) | / | / | / | / | / | 1.1
Cc1nc(NC2=NCN(Cc3cccnc3)CN2)nc2c(C)cccc12 | / | 52 | 70 | 37* | 2 | 1.3
On1onc2c3cc(-c4ccccc4)nc3ccc21 | -2.8 | 23* | 40 | 6.0* | 98* | /
COc1ccc(C2=Nn3c(nnc3-c3ccccc3)SC2)cc1OC | -1.2 | 94 | 91 | 84 | / | 1
CCOC(=O)C1=C(C)NC2=C(C(=O)CC(c3cccs3)C2)C1c1cccs1 (centres undefined) | -3.3* | 57 | 41 | 15* | / | 1.3
COCc1c(C)cc(C)c(/C=N/O)c1C | 0.08 | 97 | 93 | 83 | 5 | 1.2
COc1ccccc1-c1nnc2sc(-c3ccc(N(C)C)cc3)nn12 | -3.4* | / | / | / | 99* | 0.5
Cn1c(=O)n(C)c2cc(NS(=O)(=O)c3ccc4c(c3)CCCC4)ccc21 | -1.1 | 86 | 71 | 56 | 39* | 1.5
OCCN1CCN(Cc2cc(Cl)c3cccnc3c2O)CC1 | 0.04 | 54 | 81 | 37* | / | 0.9
O=c1c2c3c(sc2nc2sc(C4CC4)nn12)CCCC3 | 1.2 | 94 | 92 | 71 | 8 | 2*
CC1CC(Nc2ccccc2)c2ccccc2N1C(=O)c1cccnc1 (centres undefined) | -0.01 | 96 | 91 | 50 | / | 1.4
COC(=O)[C@H]1C[C@@H]1[C@H](NC(=O)[C@@H]1CCCN1C(=O)OC(C)(C)C)c1ccccc1 | / | / | / | / | / | 1.2
CCC(C)n1c(SCC(=O)Nc2cc(C)on2)nc2ccccc2c1=O (centres undefined) | -1.7 | 97 | 80 | 26* | / | 1
Cc1ccc(OCC(=O)N2CCN(C(=O)Cc3ccccc3)CC2)cc1 | 2.6 | 102 | 103 | 105 | -3 | 1.1
CCC1=Nc2cc(C(=O)NCCCOC)ccc2Sc2ccccc21 | -0.74 | 58 | 46 | 32* | / | 0.4
O=C(CCSc1ccc(Cl)cc1)N1CCN(c2ncccn2)CC1 | 1.6 | 45* | 100 | 101 | 3 | 1.7
Cc1ccc(-c2nnn(CC(=O)N(Cc3cccs3)C(C(=O)NC3CCCC3)c3ccncc3)n2)cc1 (centres undefined) | 0.74 | 64 | 76 | 29* | / | 1.4
C=CCn1c2ccccc2c2nnc(SCCCn3c(=O)[nH]c4ccccc43)nc21 | -3.9* | / | / | / | / | 1
O=c1[nH]c2cc3c(cc2cc1CN(CCc1ccccc1)Cc1nnnn1C1CCCC1)OCCO3 | / | 97 | 77 | 36* | -2 | 1
CC(C)CC(=O)NC(NC(=S)Nc1sc2c(c1C#N)CCCC2)C(Cl)(Cl)Cl (centres undefined) | 0.13 | / | / | / | / | /
CC(C)(C)S(=O)(=O)c1nc2ccccc2s1 | 1.4 | 98 | 90 | 79 | / | 1.1
